From article PMC12065821 (Scientific Reports, 2025)
Where a SMILES comes first, the peptide text is derived from it. Bridges are numbered along the chain shown (N, C = ends). [ ]: non-standard residue; d: D form. The star is where a group is joined. Heptanoyl(6-Me) = CC(C)CCCCC(=O)*; Dab = NCC[C@H](N)C(=O)O

Legend:
rats = test: Regression of kidney colistin/colistin B concentrations against CR, BUN, SQS; format: in vivo; conditions: 95% CI
[1] = Kidney PK of CMS/CMS-E2 and formed colistin/colistin B; format: in vivo, rats; conditions: for Kp: kidney (cortex) / plasma, colistin/colistin B; for Tmax formed colistin/colistin B in kidneys / Cmax formed colistin/colistin B in kidneys: rat kidney cortex, LC-MS/MS; for Tmax formed colistin/colistin B in kidneys: NCA; for Cmax formed colistin/colistin B in kidneys: mean ± SD
Method in brief: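 Male Sprague-Dawley rats (300 ± 15 g) got one i.p. dose in saline. At each sampling time rats were anaesthetised with tiletamine-zolazepam (40 mg/kg) and killed, and the left kidney was frozen at −70 °C. Kidney cortex was homogenised in saline (1:10 m/v, 1% BSA). Samples went through WCX solid-phase extraction with polymyxin B1 internal standard, then LC-MS/MS. Prodrug was calculated as total (after […] sulfuric acid hydrolysis) minus free colistin/colistin B. Parameters came from non-compartmental analysis.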

[2] = PK-TD model, PK component; format: in vivo; conditions: rats, single i.p. CMS-E2 40 mg/kg CBA, one-compartment PK-TD model, mean ± SD
Method in brief: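 Plasma prodrug and formed colistin/colistin B concentrations after i.p. dosing were fitted by a compartmental model. The final model used one compartment each for prodrug and formed drug, a conversion rate constant, and linear first-order total clearance from both. Fit was judged by R², AIC, BIC and visual inspection. Estimates are mean ± SD.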

[3] = cited from earlier work
[4] = cited from earlier work; remark: listed apart in the source
[5] = Plasma PK of CMS/CMS-E2 and formed colistin/colistin B; format: in vivo, rats; conditions: rat plasma, LC-MS/MS, NCA, mean ± SD
Method in brief: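 Male Sprague-Dawley rats were dosed once i.p. in saline, and serial jugular-vein blood was taken before and after dosing. Blood was heparinised (1%), spun at 4,982 × g for 10 min at 4 °C, and plasma stored at −70 °C. Plasma (40 µL) went through WCX solid-phase extraction with polymyxin B1 internal standard, then LC-MS/MS. Prodrug was total (acid-hydrolysed) minus free analyte. […] Values are mean ± SD, compared by Wilcoxon rank sum.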

[6] = single i.p. CMS or CMS-E2 20 mg/kg CBA
[7] = single i.p. CMS-E2 40 mg/kg CBA

regression coefficient between kidney concentration and SQS (rats; ordered logistic regression): 0.03
regression coefficient between kidney concentration and contemporaneous BUN (rats; simple linear regression): 0.08
regression coefficient between kidney concentration and contemporaneous CR (rats; simple linear regression): 1.58
Kp ([1]; male, Sprague-Dawley, rat, ip, 20 mg/kg CBA, Kidney/plasma ratio of AUC0-inf, rats, single i.p. CMS or CMS-E2 20 mg/kg CBA): 19.7
Kp ([1]; male, Sprague-Dawley, rat, ip, 40 mg/kg CBA, Kidney/plasma ratio of AUC0-inf, rats, single i.p. CMS-E2 40 mg/kg CBA): 39.6
Kp ([1]; male, Sprague-Dawley, rat, ip, 40 mg/kg CBA, Kidney/plasma ratio of Cmax, rats, single i.p. CMS-E2 40 mg/kg CBA): 20.1
tissue level at time at 8 h ([1]; male, Sprague-Dawley, rat, kidney cortex, ip, 20 mg/kg CBA, SD): 4860 ± 2360 ng/g
tissue level at time at 24 h ([1]; male, Sprague-Dawley, rat, kidney cortex, ip, 40 mg/kg CBA, SD): 11500 ± 1740 ng/g
Tmax formed colistin/colistin B in kidneys [1, 6]: 4 h
Cmax formed colistin/colistin B in kidneys ([1]; single i.p. CMS or CMS-E2 20 mg/kg CBA, SD): 17.6 ± 6.79 µg/g
Tmax formed colistin/colistin B in kidneys [1, 7]: 10 h
Cmax formed colistin/colistin B in kidneys ([1]; single i.p. CMS-E2 40 mg/kg CBA, SD): 148 ± 32.8 µg/g
Kidney/plasma ratio of Cmax, colistin/colistin B ([1]; rats, single i.p. CMS or CMS-E2 20 mg/kg CBA): 15.4
CLcolistin/colistin B (total body clearance) [2]: 1.89 ± 0.809 mL/min/kg
AUC0-inf formed colistin/colistin B in plasma [5, 6]: 4140 ± 1260 ng·h/mL
Cmax formed colistin/colistin B in plasma [5, 6]: 1140 ± 217 ng/mL
Tmax formed colistin/colistin B in plasma [5, 6]: 1.67 ± 0.471 h
t1/2 formed colistin/colistin B in plasma [5, 6]: 1.22 ± 0.313 h
AUC0-inf formed colistin/colistin B in plasma [5, 7]: 35500 ± 23900 ng·h/mL
Cmax formed colistin/colistin B in plasma [5, 7]: 7080 ± 2770 ng/mL
Tmax formed colistin/colistin B in plasma [5, 7]: 4.71 ± 0.881 h
t1/2 formed colistin/colistin B in plasma [5, 7]: 2.13 ± 0.827 h
Structure (SMILES): CC(C)CCCCC(=O)N[C@@H](CCN)C(=O)N[C@H](C(=O)N[C@@H](CCN)C(=O)N[C@H]1CCNC(=O)[C@H]([C@@H](C)O)NC(=O)[C@H](CCN)NC(=O)[C@H](CCN)NC(=O)[C@H](CC(C)C)NC(=O)[C@@H](CC(C)C)NC(=O)[C@H](CCN)NC1=O)[C@@H](C)O [colistin B] ({Heptanoyl(6-Me)}-[Dab]T[Dab][Dab][Dab][dL]L[Dab][Dab]T; lactam 4-C)
clearance after the colistin sulfate [3]: 5.2 ± 0.4 mL/min/kg
clearance relative to colistin [3]: almost half
clearance when administered as a single component [3]: 3.05 ± 0.62 mL/min/kg
plasma protein binding [4]: 41.7 ± 12.4%
